Published values of several laboratories.
Lines come from different studies, so protocols differ.
Target: Muscarinic acetylcholine receptor M2 (CHRM2, Homo sapiens, UniProt P08172)
Sequence (P08172 1-466, as in one of the studies): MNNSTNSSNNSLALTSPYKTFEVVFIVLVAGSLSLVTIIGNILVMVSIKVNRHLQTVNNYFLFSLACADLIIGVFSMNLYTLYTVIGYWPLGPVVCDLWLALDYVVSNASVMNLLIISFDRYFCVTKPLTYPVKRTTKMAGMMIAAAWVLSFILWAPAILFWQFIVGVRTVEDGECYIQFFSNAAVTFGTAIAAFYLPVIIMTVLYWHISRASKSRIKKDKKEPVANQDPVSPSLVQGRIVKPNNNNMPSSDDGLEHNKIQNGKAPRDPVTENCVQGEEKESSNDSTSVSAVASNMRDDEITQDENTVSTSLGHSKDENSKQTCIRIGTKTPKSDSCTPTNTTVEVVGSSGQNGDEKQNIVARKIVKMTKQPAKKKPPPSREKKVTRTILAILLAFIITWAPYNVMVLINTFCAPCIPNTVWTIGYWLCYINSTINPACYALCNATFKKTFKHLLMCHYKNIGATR

For `CCn1c(-c2nc3ccc(C(=O)N4CCCC(N)C4)cc3n2C)cc2ccccc21` (centres unmarked), the IC50 was over 15.8 µM (calcium signal, antagonist, fluorescence).
For `COc1ccnc(Oc2ccc(-c3c(C)c(=O)[nH]c(=O)n3C)c(C)c2)c1C(F)(F)F`, the Ki was 6.9 µM (ligand displacement, radioligand).
For `CCCCN1CCC(COC(=O)c2ccc(N)c(OCF)c2)CC1`, the Ki was over 10 µM (cell-free assay, radioligand).
With `CCN(C(=O)C1CCN(S(=O)(=O)c2ccc3[nH]ncc3c2)CC1)[C@H](C)c1ccccc1` the EC50 was over 30 µM (calcium signal, agonist).
For `CCOCc1nc(O)c(-c2nnc(Cc3ccc(Cl)cn3)o2)c(O)c1-c1c(OC)cccc1OC`, the IC50 was over 30 µM (ligand displacement, radioligand).
`CCn1c(-c2nc3cc(C(=O)N4CCC[C@@H](N)C4)cc(OC)c3n2C)cc2cccnc21` gave an EC50 of over 15.8 µM (calcium signal, agonist).
`Cc1cc(Oc2nccc3occc23)ccc1-c1c(C)c(=O)[nH]c(=O)n1C1CC1` has a Ki of 7.7 µM (ligand displacement, radioligand).
The EC50 of `CC[C@@H]1SC2(CCN(C)CC2)NC1=O` is reported as over 50 µM (calcium signal, agonist).
